Calls of active or inactive are those of the source.
Legend:
[1] = tested on: T47D; assay: Inhibition of PR-A gene expression in human T47D cells at 25 nM by syber green assay in presence of 10 nM estradiol; assay type: functional, cell-based
[2] = tested on: T47D; assay: Inhibition of PR-B gene expression in human T47D cells at 25 nM by syber green assay in presence of 10 nM estradiol; assay type: functional, cell-based
[3] = tested on: T47D; assay: Inhibition of PR-A mRNA gene expression in human T47D cells at 100 nM by syber green assay; assay type: functional
Method in brief: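 T47D cells plated at 80,000/well without antibiotics two days before Oligofectamine transfection with agRNA duplex (25 or 100 nM final); medium changed at 24 h, harvest day 5 unless stated otherwise. TRIzol total RNA; PR mRNA by real-time PCR with SYBR Green: 50 °C 2 min, 95 °C 10 min, 40 cycles 95 °C 15 s/60 °C 1 min.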

[4] = tested on: T47D; assay: Inhibition of PR-B mRNA gene expression in human T47D cells at 100 nM by syber green assay; assay type: functional
Method in brief: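 T47D cells in RPMI-1640 with 10% FBS, NEAA, insulin, 37 °C, 5% CO2. Plated two days before transfection without antibiotics. Oligofectamine-mediated duplex RNA transfection at 100 nM final, medium changed at 24 h, harvest five days post-transfection. Total RNA extracted with TRIzol. hPR mRNA quantified by SYBR Green qPCR: 50 °C 2 min, 95 °C 10 min, then 40 cycles of 95 °C 15 s / 60 °C 1 min.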

[5] = tested on: T47D; assay: Inhibition of androgen receptor expression in human T47D cells after 12 days at 100 nM by syber green assay; assay type: functional, cell-based
Method in brief: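 AR expression in T47D cells, grown in RPMI-1640 with 10% FBS, NEAA and insulin. Plated antibiotic-free two days before Oligofectamine transfection with 100 nM duplex RNA; medium replaced after 24 h. TRIzol total RNA. SYBR Green real-time PCR: 50 °C 2 min, 95 °C 10 min, 40 cycles of 95 °C 15 s and 60 °C 1 min.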

[6] = tested on: T47D; assay: Effect of DNA methylation at (-178) CpG site near androgen receptor transcription start site (-13) in human T47D cells by sodium bisulfite sequencing analysis; assay type: functional, cell-based
Method in brief: (§1)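 T47D cells (RPMI-1640, 10% FBS, NEAA, insulin; 37 °C, 5% CO2) transfected with agRNA duplexes via Oligofectamine, medium changed at 24 h. Genomic DNA bisulphite-treated, regions around AR and hPR-B start sites PCR-amplified (HotStarTaq, 100 ng treated DNA), gel-purified, TOPO TA cloned; 5–15 colonies per plate miniprepped and sequenced.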

[7] = tested on: T47D; assay: Effect of DNA methylation at (-172) CpG site near androgen receptor transcription start site (-13) in human T47D cells by sodium bisulfite sequencing analysis; assay type: functional, cell-based; method in brief: as §1
[8] = tested on: T47D; assay: Effect of DNA methylation at (-167) CpG site near androgen receptor transcription start site (-13) in human T47D cells by sodium bisulfite sequencing analysis; assay type: functional, cell-based; method in brief: as §1
[9] = tested on: T47D; assay: Effect of DNA methylation at (-132) CpG site near androgen receptor transcription start site (-13) in human T47D cells by sodium bisulfite sequencing analysis; assay type: functional, cell-based; method in brief: as §1
[10] = tested on: T47D; assay: Effect of DNA methylation at (-126) CpG site near androgen receptor transcription start site (-13) in human T47D cells by sodium bisulfite sequencing analysis; assay type: functional, cell-based; method in brief: as §1
[11] = tested on: T47D; assay: Effect of DNA methylation at (-124) CpG site near androgen receptor transcription start site (-13) in human T47D cells by sodium bisulfite sequencing analysis; assay type: functional, cell-based; method in brief: as §1
[12] = tested on: T47D; assay: Effect of DNA methylation at (-122) CpG site near androgen receptor transcription start site (-13) in human T47D cells by sodium bisulfite sequencing analysis; assay type: functional, cell-based; method in brief: as §1
[13] = tested on: T47D; assay: Effect of DNA methylation at (-57) CpG site near androgen receptor transcription start site (-13) in human T47D cells by sodium bisulfite sequencing analysis; assay type: functional, cell-based; method in brief: as §1
[14] = tested on: T47D; assay: Effect of DNA methylation at (-52) CpG site near androgen receptor transcription start site (-13) in human T47D cells by sodium bisulfite sequencing analysis; assay type: functional, cell-based; method in brief: as §1
[15] = tested on: T47D; assay: Effect of DNA methylation at (-43) CpG site near androgen receptor transcription start site (-13) in human T47D cells by sodium bisulfite sequencing analysis; assay type: functional, cell-based; method in brief: as §1
[16] = tested on: T47D; assay: Effect of DNA methylation at (-36) CpG site near androgen receptor transcription start site (-13) in human T47D cells by sodium bisulfite sequencing analysis; assay type: functional, cell-based; method in brief: as §1
[17] = tested on: T47D; assay: Effect of DNA methylation at (-31) CpG site near androgen receptor transcription start site (-13) in human T47D cells by sodium bisulfite sequencing analysis; assay type: functional, cell-based; method in brief: as §1
[18] = tested on: T47D; assay: Effect of DNA methylation at (+1) CpG site near androgen receptor transcription start site (-13) in human T47D cells by sodium bisulfite sequencing analysis; assay type: functional, cell-based
Method in brief: (§2)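 T47D cells grown in RPMI-1640 with 10% FBS, 0.5% NEAA, insulin and P/S at 37 °C, 5% CO2. They were plated at 80,000 cells/well 2 days before lipid transfection with 25 nM or 100 nM duplex, with medium changed at 24 h. Cells were harvested 5 days post-transfection. 100 ng bisulfite-treated DNA was PCR-amplified, and products were TA-cloned. 5–15 colonies per plate were sequenced.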

[19] = tested on: T47D; assay: Effect of DNA methylation at (+11) CpG site near androgen receptor transcription start site (-13) in human T47D cells by sodium bisulfite sequencing analysis; assay type: functional, cell-based; method in brief: as §2
[20] = tested on: T47D; assay: Effect of DNA methylation at (+19) CpG site near androgen receptor transcription start site (-13) in human T47D cells by sodium bisulfite sequencing analysis; assay type: functional, cell-based; method in brief: as §2
[21] = tested on: T47D; assay: Effect of DNA methylation at (+43) CpG site near androgen receptor transcription start site (-13) in human T47D cells by sodium bisulfite sequencing analysis; assay type: functional, cell-based; method in brief: as §1
[22] = tested on: T47D; assay: Effect of DNA methylation at (-178) CpG site near androgen receptor transcription start site (-9) in human T47D cells by sodium bisulfite sequencing analysis; assay type: functional, cell-based; method in brief: as §1
[23] = tested on: T47D; assay: Effect of DNA methylation at (-172) CpG site near androgen receptor transcription start site (-9) in human T47D cells by sodium bisulfite sequencing analysis; assay type: functional, cell-based; method in brief: as §1
[24] = tested on: T47D; assay: Effect of DNA methylation at (-167) CpG site near androgen receptor transcription start site (-9) in human T47D cells by sodium bisulfite sequencing analysis; assay type: functional, cell-based; method in brief: as §1
[25] = tested on: T47D; assay: Effect of DNA methylation at (-132) CpG site near androgen receptor transcription start site (-9) in human T47D cells by sodium bisulfite sequencing analysis; assay type: functional, cell-based; method in brief: as §1
[26] = tested on: T47D; assay: Effect of DNA methylation at (-126) CpG site near androgen receptor transcription start site (-9) in human T47D cells by sodium bisulfite sequencing analysis; assay type: functional, cell-based; method in brief: as §1
[27] = tested on: T47D; assay: Effect of DNA methylation at (-124) CpG site near androgen receptor transcription start site (-9) in human T47D cells by sodium bisulfite sequencing analysis; assay type: functional, cell-based; method in brief: as §1
[28] = tested on: T47D; assay: Effect of DNA methylation at (-122) CpG site near androgen receptor transcription start site (-9) in human T47D cells by sodium bisulfite sequencing analysis; assay type: functional, cell-based; method in brief: as §1
[29] = tested on: T47D; assay: Effect of DNA methylation at (-57) CpG site near androgen receptor transcription start site (-9) in human T47D cells by sodium bisulfite sequencing analysis; assay type: functional, cell-based; method in brief: as §1
[30] = tested on: T47D; assay: Effect of DNA methylation at (-52) CpG site near androgen receptor transcription start site (-9) in human T47D cells by sodium bisulfite sequencing analysis; assay type: functional, cell-based; method in brief: as §1
[31] = tested on: T47D; assay: Effect of DNA methylation at (-43) CpG site near androgen receptor transcription start site (-9) in human T47D cells by sodium bisulfite sequencing analysis; assay type: functional, cell-based; method in brief: as §1
[32] = tested on: T47D; assay: Effect of DNA methylation at (-36) CpG site near androgen receptor transcription start site (-9) in human T47D cells by sodium bisulfite sequencing analysis; assay type: functional, cell-based; method in brief: as §1
[33] = tested on: T47D; assay: Effect of DNA methylation at (-31) CpG site near androgen receptor transcription start site (-9) in human T47D cells by sodium bisulfite sequencing analysis; assay type: functional, cell-based; method in brief: as §1
[34] = tested on: T47D; assay: Effect of DNA methylation at (+1) CpG site near androgen receptor transcription start site (-9) in human T47D cells by sodium bisulfite sequencing analysis; assay type: functional, cell-based; method in brief: as §2
[35] = tested on: T47D; assay: Effect of DNA methylation at (+11) CpG site near androgen receptor transcription start site (-9) in human T47D cells by sodium bisulfite sequencing analysis; assay type: functional, cell-based; method in brief: as §2
[36] = tested on: T47D; assay: Effect of DNA methylation at (+19) CpG site near androgen receptor transcription start site (-9) in human T47D cells by sodium bisulfite sequencing analysis; assay type: functional, cell-based; method in brief: as §2
[37] = tested on: T47D; assay: Effect of DNA methylation at (+43) CpG site near androgen receptor transcription start site (-9) in human T47D cells by sodium bisulfite sequencing analysis; assay type: functional, cell-based; method in brief: as §1

Cc1cn(CC(=O)N(CCNC(=O)CN(CCNC(=O)CN(CCNC(=O)CN(CCNC(=O)CN(CCNC(=O)CN(CCNC(=O)CN(CCNC(=O)CN(CCNC(=O)CN(CCNC(=O)CN(CCNC(=O)CN(CCNC(=O)CN(CCNC(=O)CN(CCNC(=O)CN(CCNC(=O)CN(CCNC(=O)CN(CCNC(=O)CN(CCNC(=O)CN(CCNC(=O)CN(CCNC(=O)CN(CCNC(=O)CN)C(=O)Cn2ccc(N)nc2=O)C(=O)Cn2ccc(=O)[nH]c2=O)C(=O)Cn2ccc(N)nc2=O)C(=O)Cn2ccc(=O)[nH]c2=O)C(=O)Cn2ccc(N)nc2=O)C(=O)Cn2ccc(N)nc2=O)C(=O)Cn2cnc3c(N)ncnc32)C(=O)Cn2ccc(N)nc2=O)C(=O)Cn2ccc(N)nc2=O)C(=O)Cn2ccc(=O)[nH]c2=O)C(=O)Cn2ccc(N)nc2=O)C(=O)Cn2ccc(N)nc2=O)C(=O)Cn2ccc(N)nc2=O)C(=O)Cn2cnc3c(N)ncnc32)C(=O)Cn2cnc3c(=O)[nH]c(N)nc32)C(=O)Cn2ccc(N)nc2=O)C(=O)Cn2cnc3c(=O)[nH]c(N)nc32)C(=O)Cn2ccc(N)nc2=O)C(=O)Cn2ccc(N)nc2=O)CC(=O)NCCN(CC(=O)NCC(=O)O)C(=O)Cn2cc(C)c(=O)[nH]c2=O)c(=O)[nH]c1=O
100%: inhibition at 0.1 µM [3] | inhibition at 0.1 µM [4]
active: inhibition [1] | inhibition [2] | inhibition [5]
inactive: Activity [6] | Activity [7] | Activity [8] | Activity [9] | Activity [10] | Activity [11] | Activity [12] | Activity [13] | Activity [14] | Activity [15] | Activity [16] | Activity [17] | Activity [18] | Activity [19] | Activity [20] | Activity [21]

Cc1cn(CC(=O)N(CCNC(=O)CN(CCNC(=O)CN(CCNC(=O)CN(CCNC(=O)CN(CCNC(=O)CN(CCNC(=O)CN(CCNC(=O)CN(CCNC(=O)CN(CCNC(=O)CN(CCNC(=O)CN(CCNC(=O)CN(CCNC(=O)CN(CCNC(=O)CN(CCNC(=O)CN(CCNC(=O)CN(CCNC(=O)CN(CCNC(=O)CN(CCNC(=O)CN(CCNC(=O)CN(CCNC(=O)CN)C(=O)Cn2ccc(N)nc2=O)C(=O)Cn2ccc(N)nc2=O)C(=O)Cn2cnc3c(N)ncnc32)C(=O)Cn2ccc(N)nc2=O)C(=O)Cn2ccc(N)nc2=O)C(=O)Cn2ccc(=O)[nH]c2=O)C(=O)Cn2ccc(N)nc2=O)C(=O)Cn2ccc(N)nc2=O)C(=O)Cn2ccc(N)nc2=O)C(=O)Cn2cnc3c(N)ncnc32)C(=O)Cn2cnc3c(=O)[nH]c(N)nc32)C(=O)Cn2ccc(N)nc2=O)C(=O)Cn2cnc3c(=O)[nH]c(N)nc32)C(=O)Cn2ccc(N)nc2=O)C(=O)Cn2ccc(N)nc2=O)C(=O)Cn2ccc(N)nc2=O)C(=O)Cn2ccc(N)nc2=O)C(=O)Cn2ccc(N)nc2=O)C(=O)Cn2ccc(=O)[nH]c2=O)CC(=O)NCCN(CC(=O)NCC(=O)O)C(=O)Cn2cc(C)c(=O)[nH]c2=O)c(=O)[nH]c1=O
82%: inhibition at 0.1 µM [3] | inhibition at 0.1 µM [4]
inactive: Activity [22] | Activity [23] | Activity [24] | Activity [25] | Activity [26] | Activity [27] | Activity [28] | Activity [29] | Activity [30] | Activity [31] | Activity [32] | Activity [33] | Activity [34] | Activity [35] | Activity [36] | Activity [37]
active: inhibition [1] | inhibition [2] | inhibition [5]

Source: ChEMBL document CHEMBL1250442, “Inhibiting gene expression at transcription start sites in chromosomal DNA with antigene RNAs” (Nat Chem Biol, 2005)
